Most compounds without a hit are left out; they make up all but 2.3% or so of the library.
CAL PDZ FP-1: blocks peptide binding to the human CAL PDZ domain; Q9HD26; purified CAL PDZ, TMR-peptide fluorescence polarization, 1 h; inhibition, % at 24.9 µM; 0.92% of 300,000 active;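 active = mean inhibition of at least 30% with at least half of replicates also reaching 30%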;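 also: 0% = DMSO neutral control and 100% = excess unlabeled competitor peptide PRC23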
ATG4B inh: blocks human ATG4B protease cleavage of LC3 substrate; Q9Y4P1; ATG4B cleavage of LC3-PLA2, NBD-HPC fluorescence, 1 h; inhibition, % at 8.33 µM; 0.51% of 340,000 active; AID 504462; in the data active = inhibition above about 40%
SR-BI uptake up: enhances SR-BI lipid uptake from DiI-HDL. CHO ldlA[mSR-BI] cells, DiI-HDL uptake fluorescence, 3 h; 100 = double the neutral-control signal. activation, % at 12.5 µM. 0.096% of 320,000 active. AID 504775;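 active = mean replicate activation of at least 60% and every replicate at or above 60%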;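 also: 0% = median plate neutral-control signal and 100% = twice that signal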
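System: LDL receptor-deficient CHO ldlA cells overexpressing murine SR-BI | Timing: 3 h uptake period with compound, 37 °C | Medium: HEPES-buffered (25 mM, pH 7.4) F12 plus 0.5% BSA | Dosing: Single-point compound dose | Signal: Bottom-read fluorescence, 550/595 nm | Read-out: Retained DiI signal reflecting DiI-HDL uptake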
SR-BI HDL uptake: inhibitors of mouse SR-BI mediated HDL lipid uptake; 0.96% of 320,000 active; Q61009; ldlA[mSR-BI] CHO cells, DiI-HDL uptake fluorescence, 3 h; inhibition, % at 12.5 µM; AID 488896;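 active = mean replicate inhibition of at least 70% and a set share of replicates each scoring 70 or more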;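 also: 0% = median of neutral control wells and 100% = median of positive control wells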
Target sequence (Q61009 whole entry, looked up): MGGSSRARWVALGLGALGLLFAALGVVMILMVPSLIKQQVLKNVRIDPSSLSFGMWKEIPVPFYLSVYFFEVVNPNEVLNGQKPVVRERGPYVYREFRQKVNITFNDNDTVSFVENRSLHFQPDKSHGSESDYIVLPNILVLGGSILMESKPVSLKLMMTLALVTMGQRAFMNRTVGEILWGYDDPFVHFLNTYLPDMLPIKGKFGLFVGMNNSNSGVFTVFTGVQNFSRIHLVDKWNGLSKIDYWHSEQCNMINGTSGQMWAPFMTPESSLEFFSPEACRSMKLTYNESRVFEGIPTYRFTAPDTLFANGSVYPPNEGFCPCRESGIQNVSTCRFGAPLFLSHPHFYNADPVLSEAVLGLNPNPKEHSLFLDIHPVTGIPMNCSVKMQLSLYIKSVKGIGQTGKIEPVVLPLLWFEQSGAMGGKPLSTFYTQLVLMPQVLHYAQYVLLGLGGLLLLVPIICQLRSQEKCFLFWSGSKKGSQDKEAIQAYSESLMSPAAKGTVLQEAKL
CAL PDZ FP-2: blocks peptide binding to human CAL PDZ domain; AID 504414; 0.02% of 330,000 active; purified CAL PDZ, TMR-peptide fluorescence polarization, 1 h; Q9HD26; inhibition, % at 20 µM;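 active = highest replicate inhibition of at least 40%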;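 also: plate controls were DMSO neutral control wells for no effect and unlabeled competitor peptide control wells for full effect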
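material = purified tagged CAL PDZ domain construct (CerCALP) | compound dosing = 20 µM, one dose | times = 1 h at RT | measured by = fluorescence polarization from S- and P-plane intensities, G-factor corrected | read-out = inhibition from polarization loss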
Starred values were filed as active, the others as inactive; · = not tested or not shown.

SMILES	CAL PDZ FP-1	ATG4B inh	SR-BI uptake up	SR-BI HDL uptake	CAL PDZ FP-2
CC(=O)c1cccc(Nc2nc(-c3ccccc3)cs2)c1	0	-8	-75	75*	1
CC(C)[C@H](NC(=O)c1ccc(Br)cc1)C(=O)NC1CCCCC1	86*	1	8	-8	0
CCC(C)Sc1ccc([C@H]2N[C@@](CC(C)C)(C(=O)OC)[C@H]3C(=O)N(C)C(=O)[C@@H]23)cc1 (stereo not given in full)	-3	-2	-79	79*	-2
CCOc1ccc(-n2cnc3sc(C)c(C)c3c2=O)cc1	·	2	-71	71*	-3
CCN(C(=O)CCc1ccccc1)C1CCCCC1	64*	4	11	-11	0
CCN(CC)S(=O)(=O)c1ccc(-c2nnc(SCc3nnc(-c4ccc(C)cc4)o3)o2)cc1	-4	10	-39	39	1
CC(C)CNC(=O)C(=O)NCC1OCCCN1S(=O)(=O)c1cccs1 (stereo not given)	-1	2	14	-14	0
Cc1ccc(-c2cc(C(F)(F)F)c(C#N)c(=O)[nH]2)cc1	1	16	21	-21	-3
COc1ccc(-c2nc(-c3ccc(O)cc3O)cs2)cc1OC	-2	1	-91	91*	1
CC(C)(C)c1ccc(C(=O)N2CCN(C(=O)c3ccco3)CC2)cc1	-5	-8	10	-10	0
COc1ccc(NS(=O)(=O)c2cccc(C(=O)N3CCN(Cc4cc(OC)ccc4OC)CC3)c2)cc1	-1	5	-74	74*	0
COc1ccc2[nH]c(C(=O)N3CCC(CO)(Cc4cccc(C(F)(F)F)c4)CC3)c(C)c2c1	·	-1	-26	26	1
C/C(N)=C(/C#N)C(=O)COC(=O)Cc1coc2ccc3ccccc3c12	79*	-15	4	-4	-1
COc1ccc(N2CCN(C(=O)Cc3csc(NC(=O)Nc4ccccc4OC)n3)CC2)cc1	-6	-17	-80	80*	-2
CC(=O)Nc1cc(C(F)(F)F)ccc1N1CCOCC1	·	-7	3	-3	-1
Cc1ccc(S(=O)(=O)Oc2ccccc2-c2ccccc2)cc1	2	24	-12	12	0
Cc1ccccc1NC(=O)c1ccc2c(c1)CCN2S(C)(=O)=O	-2	-2	5	-5	1
CCOC(=O)N1CCN(c2c(NCc3cccs3)c(=O)c2=O)CC1	·	-6	24	-24	-1
O=C(Nc1nc2c(s1)CCCC2)c1cccnc1	-3	-6	-15	15	·
O=[N+]([O-])c1ccc(S(=O)(=O)Nc2nc3ccccc3nc2Nc2ccccc2)cc1	4	25	-78	78*	-1
COc1ccc2nc(NC(=O)c3ccoc3C)sc2c1	·	-8	-54	54	-2
CCN(CC)c1ccc(N=C2C=CC(=O)C=C2NC(C)=O)cc1	·	-18	·	·	·
Cc1cc(C)n(-c2ccc(C(=O)OCC(=O)NCc3ccco3)cc2)n1	40*	-8	-16	16	·
O=C(COc1ccccc1)NCC1CCCO1 (stereo not given)	-1	4	30	-30	-3
COc1ccc(Nc2nc(-c3cccc([N+](=O)[O-])c3)nc3ccccc23)cc1	6	28	-88	88*	2
SMILES	CAL PDZ FP-1	ATG4B inh	SR-BI uptake up	SR-BI HDL uptake	CAL PDZ FP-2
COc1ccc(OCC(=O)OCC(=O)NC2CC2)cc1	-4	2	33	-33	-1
COc1ccccc1-c1c(C)nn2c(N)c(-c3ccccc3)cnc12	69*	-3	-17	17	·
Cc1cc(C)c(S(=O)(=O)Nc2ccc(OCC(=O)O)cc2)c(C)c1	43*	6	·	·	-1
N#CC(CCc1ccccc1[N+](=O)[O-])(CCc1ccccc1[N+](=O)[O-])C(N)=O	53*	-4	-12	12	0
Cc1cc(C)n(CCNC(=O)c2cc(COc3ccc(F)cc3Cl)on2)n1	-1	1	-34	34	-2
CCOc1ccc(NC(=S)N(CCN2CCOCC2)Cc2cc3cc4c(cc3[nH]c2=O)OCO4)cc1	63*	-12	0	0	0
O=C(NNc1ccc([N+](=O)[O-])cn1)Nc1ccc(N=Nc2ccccc2)cc1	-2	-2	-100	100*	0
O=C1NC[C@H](Cc2ccccc2)N(CC2CCN(CCC34CC5CC(CC(C5)C3)C4)CC2)C1=O	-1	·	4	-4	-2
CC(C)(C)C1CCC2(CC1)C(Nc1cccc(C(F)(F)F)c1)=NC(=S)N2CC#N (stereo not given)	-3	-5	152*	-152	·
CN(Cc1cnc2nc(N)nc(N)c2n1)c1ccc(C(=O)NC(CCC(=O)O)C(=O)O)c2ccccc12 (stereo not given)	-6	11	6	-6	-1
COc1ccccc1NC(=O)Nc1nc(CC(=O)N2CCN(c3ccc(F)cc3)CC2)cs1	-3	-13	-76	76*	-3
CC(C)(C)c1ccc(C(=O)Nc2ccc(N3CCOCC3)cc2)cc1	-1	-6	-64	64	-3
O=c1cc(-c2ccccc2)oc2ccccc12	1	-7	4	-4	0
N=c1c(-c2nc3ccccc3[nH]2)cc(C(=O)c2ccco2)nn1-c1ccccc1	0	-9	-73	73*	0
O=C(N/N=C/c1ccccn1)c1ccccc1	·	-2	18	-18	1
Cc1cc(NCCCCCCCNc2cc(C)nc3cc([N+](=O)[O-])ccc23)c2ccc([N+](=O)[O-])cc2n1	-3	24	-13	13	-1
COC(C[C@@H]1O[C@@H]1[C@H](O)[C@@H](C)OCc1ccccc1)OC	0	-6	-1	1	0
CCN(CC)c1nc(SCCOC(=O)Nc2ccccc2)nc(N(CC)CC)n1	0	-4	-87	87*	-1
COc1ccc2c(c1)-c1nc(NC(=O)c3ccco3)sc1CC2	4	17	-78	78*	-2
COc1cccc(/C=N/NC(=O)c2c(C)nc3ccc(Br)cn23)c1O	4	-12	-100	100*	-1
CCN(CC(=O)Nc1c(F)cccc1F)C(=O)Cn1[nH]c(=O)c2ccccc2c1=O	78*	-13	13	-13	0
COc1ccc(O)c(/C=N/NC(=O)c2ccc(CSc3nc(C)cc(C)n3)cc2)c1	0	-9	-125	125*	-2
O=[N+]([O-])c1ccc(-c2nc(Nc3ccc(O)cc3)c3ccccc3n2)cc1	-3	11	-91	91*	1
O=C(Nc1nc2c(s1)CCCC2)c1cc(-c2ccncc2)nc2ccccc12	·	8	-76	76*	-1
O=C(COC(=O)c1ccc(NC(=O)C2CC=CCC2C(=O)O)cc1)c1ccccc1 (stereo not given)	67*	-2	-5	5	·
Cc1cc(C(F)(F)F)c2c(C)nn(-c3ccccc3)c2n1	·	0	-9	9	0
Cc1cccc(CC(C)NC(=O)c2oc3c(F)cccc3c2C)n1 (stereo not given)	-5	7	-30	30	-1

Assay outcomes (PubChem)
